Data: ChEMBL document CHEMBL1130336, “Polyanion inhibitors of human immunodeficiency virus and other viruses. 6. Micelle-like anti-HIV polyanionic compounds based on a carbohydrate core” (J Med Chem, 1997)
pIC50: −log10 of the molar value.

Legend:
[1] = tested on: Vero; experiment: Concentration required to reduce sindbis virus-inducted cytopathicity by 50% (Vero cells); format: functional, cell-based; details: Chlorocebus sabaeus
[2] = tested on: MT4; experiment: Concentration required to reduce the viability of uninfected MT-4 cells by 50%; format: functional; details: Homo sapiens
How it was run: (§1)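 Cytotoxicity in uninfected CEM-4 or MT-4 cells, measured as inhibition of cell growth. The value is the concentration that lowers viability by 50%.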

[3] = tested on: Vero; experiment: Concentration required to reduce forest virus-inducted cytopathicity by 50% (Vero cells); format: functional, cell-based; details: Chlorocebus sabaeus
[4] = tested on: Vaccinia virus; experiment: Concentration required to reduce vaccinia virus-inducted cytopathicity by 50% (E6SM cells); format: functional, organism-based, Orthopoxvirus vaccinia; details: Orthopoxvirus vaccinia, E6SM
[5] = tested on: HeLa; experiment: Concentration required to cause a microscopically detectable alteration of normal Hela cell morphology; format: functional, cell-based; details: Homo sapiens
[6] = tested on: Vero; experiment: Concentration required to reduce Coxsackie virus-inducted cytopathicity by 50% (Vero cells); format: functional, cell-based; details: Chlorocebus sabaeus
[7] = tested on: E6SM; experiment: Concentration required to reduce herpes simplex virus-1TK (McIntyre) inducted cytopathicity by 50% (E6SM cells); format: functional, cell-based; details: Homo sapiens
How it was run: (§2)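 Virus was added in the presence of compound, and the cells were incubated until cytopathic effect was scored. The value is the concentration that reduces virus-induced CPE by 50%.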

[8] = tested on: CEM-4; experiment: Concentration required to reduce the viability of uninfected CEM-4 cells by 50%; format: functional; details: Homo sapiens; how it was run: as §1
[9] = tested on: MT4; experiment: Concentration required to inhibit human immunodeficiency virus-2 induced cytopathicity in MT-4 cells by 50%; format: functional, cell-based
How it was run: (§3)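 MT-4 cells infected with HIV-1 (strain HTLV-III_B/LAI) or HIV-2 (strain LAV_ROD). The end point is 50% inhibition of virus-induced cytopathicity.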

[10] = tested on: E6SM; experiment: Concentration required to reduce herpes simplex virus-2(Lyons) inducted cytopathicity by 50% (E6SM cells); format: functional, cell-based; details: Homo sapiens; how it was run: as §2
[11] = tested on: E6SM; experiment: Concentration required to reduce herpes simplex virus-1TK( B2006) inducted cytopathicity by 50% (E6SM cells); format: functional, cell-based; details: Homo sapiens; how it was run: as §2
[12] = tested on: Vero; experiment: Concentration required to reduce parainfluenza-3 virus-inducted cytopathicity by 50% (Vero cells); format: functional, cell-based; details: Chlorocebus sabaeus
[13] = tested on: E6SM; experiment: Concentration required to reduce herpes simplex virus-1TK (KOS) inducted cytopathicity by 50% (E6SM cells); format: functional, cell-based; details: Homo sapiens; how it was run: as §2
[14] = tested on: E6SM; experiment: Concentration required to reduce herpes simplex virus-1TK (F) inducted cytopathicity by 50% (E6SM cells); format: functional, cell-based; details: Homo sapiens; how it was run: as §2
[15] = tested on: HEL; experiment: Concentration required to reduce human cytomegalo virus(AD-169) inducted cytopathicity by 50% (HEL cells); format: functional, cell-based; how it was run: as §2
[16] = tested on: Vero; experiment: Concentration required to cause a microscopically detectable alteration of normal Vero cell morphology; format: functional, cell-based; details: Chlorocebus sabaeus
[17] = tested on: HEL; experiment: Concentration required to reduce human cytomegalo virus(Davis) inducted cytopathicity by 50% (HEL cells); format: functional, cell-based; how it was run: as §2
[18] = tested on: E6SM; experiment: Concentration required to reduce herpes simplex virus-1TK (VMW1837) inducted cytopathicity by 50% (E6SM cells); format: functional, cell-based; details: Homo sapiens; how it was run: as §2
[19] = tested on: HEL; experiment: Concentration required to inhibit HEL cell growth by 50%; format: functional, cell-based; details: Homo sapiens
[20] = tested on: Vero; experiment: Concentration required to reduce Tacaribe virus-inducted cytopathicity by 50% (Vero cells); format: functional, cell-based; details: Chlorocebus sabaeus
[21] = tested on: E6SM; experiment: Concentration required to reduce herpes simplex virus-2(196) inducted cytopathicity by 50% (E6SM cells); format: functional, cell-based; details: Homo sapiens; how it was run: as §2
[22] = tested on: HeLa; experiment: Concentration required to reduce Coxsackie virus-inducted cytopathicity by 50% (HeLa cells); format: functional, cell-based; details: Homo sapiens
[23] = tested on: Human immunodeficiency virus 1; experiment: Concentration required to inhibit by 50% human immunodeficiency virus-1 induced syncytium formation upon coculturing persistently HIV-infected HUT-78 cells with MOLT-4 cells; format: functional, organism-based; details: Human immunodeficiency virus 1, MOLT-4
How it was run: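 MOLT-4 (clone 8) cells at 1 × 10^6 cells/mL, cocultured with an equal number of persistently infected HUT-78/HIV-1 or HUT-78/HIV-2 cells across a range of compound concentrations. Giant cells were counted under the microscope after 24 h of cocultivation. The value is the concentration giving 50% inhibition of syncytium formation.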

[24] = tested on: Vero; experiment: Concentration required to reduce Junin virus-inducted cytopathicity by 50% (Vero cells); format: functional, cell-based; details: Chlorocebus sabaeus
[25] = tested on: HeLa; experiment: Concentration required to reduce polio-1 virus-inducted cytopathicity by 50% (HeLa cells); format: functional, cell-based; details: Homo sapiens
[26] = tested on: CEM-4; experiment: Inhibitory concentration required to inhibit HIV-induced cytopathicity in CEM-4 cells by 50%; format: functional, cell-based; details: Homo sapiens
How it was run: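 CEM-4 cells infected with HIV-1 (strain HTLV-III_B/LAI). The end point is 50% inhibition of HIV-induced cytopathicity.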

[27] = tested on: E6SM; experiment: Concentration required to cause a microscopically detectable alteration of normal E6SM cell morphology; format: functional, cell-based; details: Homo sapiens, read-out: IC50
How it was run: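 Minimum cytotoxic concentration, read microscopically as the level that causes a detectable alteration of normal cell morphology.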

[28] = tested on: HeLa; experiment: Concentration required to reduce vesicular stomatitis virus-inducted cytopathicity by 50% (HeLa cells); format: functional, cell-based; details: Homo sapiens
[29] = tested on: E6SM; experiment: Concentration required to reduce herpes simplex virus-2(G) inducted cytopathicity by 50% (E6SM cells); format: functional, cell-based; details: Homo sapiens; how it was run: as §2
[30] = tested on: MT4; experiment: Concentration required to inhibit human immunodeficiency virus-1 induced cytopathicity in MT-4 cells by 50%; format: functional, cell-based; how it was run: as §3
[31] = tested on: Vero; experiment: Concentration required to reduce reovirus-1 inducted cytopathicity by 50% (Vero cells); format: functional, cell-based; details: Chlorocebus sabaeus
[32] = tested on: Human immunodeficiency virus 2; experiment: Concentration required to inhibit by 50% human immunodeficiency virus-2 induced syncytium formation upon coculturing persistently HIV-infected HUT-78 cells with MOLT-4 cells; details: HUT-78, MOLT-4

O=C(O)CC(SCCCOC[C@H]1O[C@@](COCCCSC(CC(=O)O)C(=O)O)(O[C@H]2O[C@H](COCCCSC(CC(=O)O)C(=O)O)[C@@H](OCCCSC(CC(=O)O)C(=O)O)[C@H](OCCCSC(CC(=O)O)C(=O)O)[C@H]2OCCCSC(CC(=O)O)C(=O)O)[C@@H](OCCCSC(CC(=O)O)C(=O)O)[C@@H]1OCCCSC(CC(=O)O)C(=O)O)C(=O)O (some centres not stated)
pIC50 [1]: < 4.05
CC50 [2]: > 113 µM
pIC50 [3]: < 4.05
pIC50 [4]: < 3.74
pIC50 [5]: < 4.05
pIC50 [6]: < 4.05
pIC50 [7]: < 3.74
CC50 [8]: > 45.1 µM
pIC50 [9]: 5.54
pIC50 [10]: < 3.87
pIC50 [11]: < 3.74
pIC50 [12]: < 4.05
pIC50 [13]: < 3.74
pIC50 [14]: < 3.74
pIC50 [15]: < 4.66
pIC50 [16]: < 4.05
pIC50 [17]: < 4.66
pIC50 [18]: < 3.74
pIC50 [19]: < 4.66
pIC50 [20]: < 4.66
pIC50 [21]: < 3.74
pIC50 [22]: < 4.05
pIC50 [23]: 4.65
pIC50 [24]: < 4.66
pIC50 [25]: < 4.05
pIC50 [26]: 5.52
minimum cytotoxic concentration [27]: > 181 µM
pIC50 [28]: < 4.05
pIC50 [29]: < 3.74
pIC50 [30]: 6.74
pIC50 [31]: < 4.05
pIC50 [32]: 4.65
